The test system of experiment [1] is A549. In words: Cytotoxicity against human A549 cells assessed growth inhibition at 40 uM after 48 hrs by MTS assay relative to control. The format is functional. An outline of the steps: (§1)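 Cultured in RPMI-1640 or DMEM with 10% FBS at 37 °C under 5% CO2. Cells seeded, given 12 h at 37 °C, then treated with compound at 40 μM for 48 h. Growth inhibition measured by MTS assay (formazan colorimetry).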

Experiment [2] deals with SW480. The experiment can be described thus: Cytotoxicity against human SW480 cells assessed growth inhibition at 40 uM after 48 hrs by MTS assay relative to control. The format is functional. An outline of the steps:
as §1

Another experiment concerns SMMC-7721. The experiment can be described thus: Cytotoxicity against human SMMC7721 cells assessed growth inhibition at 40 uM after 48 hrs by MTS assay relative to control. In kind it is functional. The method, boiled down: as §1
The test system of experiment [3] is MCF7. In words: Cytotoxicity against human MCF7 cells assessed as cell viability after 48 hrs by MTS assay. In kind it is functional, cell-based. The conditions noted are these: MCF7, 48 h. An outline of the steps: (§2)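 Cells grown in RPMI-1640 or DMEM with 10% FBS at 37 °C, 5% CO2. Seeded, incubated 12 h, then exposed to a range of concentrations in triplicate for 48 h. Viability read by MTS reduction to formazan. IC50 calculated by Reed and Muench method; cis-platin positive control.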

Experiment [4] relates to MCF7. In words: Cytotoxicity against human MCF7 cells assessed growth inhibition at 40 uM after 48 hrs by MTS assay relative to control. The format is functional. The method, boiled down: as §1
In experiment [5] the test system is A549. In words: Cytotoxicity against human A549 cells assessed as cell viability after 48 hrs by MTS assay. The format is functional, cell-based. The note with it: A549, 48 h. The method, boiled down: as §2
The test system of a further experiment is HL-60. The experiment can be described thus: Cytotoxicity against human HL60 cells assessed growth inhibition at 40 uM after 48 hrs by MTS assay relative to control. In kind it is functional. The method, boiled down: as §1
Experiment [6] is described as follows: Cytotoxicity against human SMMC7721 cells assessed as cell viability after 48 hrs by MTS assay. In kind it is functional, cell-based. The conditions noted are these: SMMC-7721, 48 h. The method, boiled down:
as §2

The nature of experiment [7]: Cytotoxicity against human HL60 cells assessed as cell viability after 48 hrs by MTS assay. The format is functional, cell-based. The conditions noted are these: HL-60, 48 h. An outline of the steps: as §2
Experiment [8] relates to SW480. The experiment can be described thus: Cytotoxicity against human SW480 cells assessed as cell viability after 48 hrs by MTS assay. The format is functional, cell-based. The note with it: SW480, 48 h. An outline of the steps: as §2

Structures are written as SMILES. The source made the active and inactive calls. No cut-off for these calls is given here.

As to `CO[C@@H]1O[C@@H](O)[C@@H]2C(C)(C)CC[C@@H]3OC(=O)[C@@]45C[C@H](CC[C@H]4C132)[C@@H](C)C5=O` (stereo not given in full), the “growth inhibition (GI)” value in the experiment with A549 [1], in the experiment with SW480 [2], in the experiment with SMMC-7721, in the experiment on MCF7 [4] and in the experiment on HL-60 was “inactive” in each case. The IC50 (with MCF7 [3]; with A549 [5]; in experiment [6]; in experiment [7]; in the experiment with SW480 [8]) was over 40 µM each time.

As to `COC[C@H]1C(=O)[C@]23C[C@@H]1C[C@@H](O)[C@H]2C12CO[C@@H](O)[C@@H]1C(C)(C)CC[C@@H]2OC3=O` (stereo not given in full), the “growth inhibition (GI)” value in the experiment on A549 [1], in the experiment with SW480 [2], with SMMC-7721, with MCF7 [4] and with HL-60 was “inactive” each time. In addition, the IC50 (in the experiment with MCF7 [3]; in the experiment with A549 [5]; in experiment [6]; in experiment [7]; in the experiment with SW480 [8]) was over 40 µM each time.

Turning to `COC[C@@H]1C(=O)[C@]23C[C@@H]1C[C@@H](O)[C@H]2C12CO[C@@H](O)[C@@H]1C(C)(C)CC[C@@H]2OC3=O` (stereo not given in full), the “growth inhibition (GI)” value in the experiment on A549 [1], in the experiment with SW480 [2], in the experiment on SMMC-7721, with MCF7 [4] and in the experiment with HL-60 was “inactive” throughout. Further, the IC50 (in the experiment on MCF7 [3]; in the experiment with A549 [5]; in experiment [6]; in experiment [7]; in the experiment with SW480 [8]) was over 40 µM throughout.

`C=C1C(=O)[C@]23C[C@@H]1C[C@@H](O)[C@H]2C12CO[C@@H](O)[C@@H]1C(C)(C)[C@@H](O)C[C@@H]2OC3=O` (stereo not given in full): the “growth inhibition (GI)” value in the experiment on A549 [1], with SW480 [2], in the experiment on SMMC-7721, with MCF7 [4] and in the experiment on HL-60 was “inactive” each time. For the same molecule, the IC50 (in the experiment on MCF7 [3]; in the experiment on A549 [5]; in experiment [6]; in [7]; in the experiment on SW480 [8]) was over 40 µM throughout.

Consider `C[C@H]1C(=O)[C@]23C[C@@H]1CC[C@H]2C12CO[C@@H](O)[C@@H]1C(C)(C)CC[C@@H]2OC3=O` (stereo not given in full), for which the “growth inhibition (GI)” value with A549 [1], in the experiment with SW480 [2], in the experiment on SMMC-7721, with MCF7 [4] and in the experiment with HL-60 was “inactive” in each case. Further, the IC50 (with MCF7 [3]; in the experiment on A549 [5]; in experiment [6]; in experiment [7]; with SW480 [8]) was over 40 µM throughout.

Take `C[C@H]1C(=O)[C@]23C[C@@H]1CC[C@H]2C12CO[C@@H](O)[C@@H]1C(C)(C)[C@@H](O)C[C@@H]2OC3=O` (stereo not given in full): the “growth inhibition (GI)” value with A549 [1], with SW480 [2], in the experiment with SMMC-7721, with MCF7 [4] and with HL-60 was “inactive” in each case. The IC50 (with MCF7 [3]; in the experiment on A549 [5]; in experiment [6]; in experiment [7]; in the experiment on SW480 [8]) was over 40 µM throughout.

Turning to `CO[C@@H]1OC(O)C23[C@H](CCC(C)(C)[C@@H]12)OC(=O)[C@@]12C[C@H](CC[C@@H]31)[C@@H](C)C2=O` (stereo not given in full), the “growth inhibition (GI)” value in the experiment on A549 [1], with SW480 [2], in the experiment with SMMC-7721, in the experiment on MCF7 [4] and in the experiment with HL-60 was “inactive” throughout. For the same molecule, the IC50 (with MCF7 [3]; in the experiment with A549 [5]; in experiment [6]; in [7]; in the experiment with SW480 [8]) was over 40 µM in each case.

For the molecule `C[C@H]1C(=O)[C@]23C[C@@H]1CC[C@H]2C12C(O)O[C@@H](O)[C@@H]1C(C)(C)CC[C@@H]2OC3=O` (stereo not given in full), the “growth inhibition (GI)” value with A549 [1], with SW480 [2], in the experiment on SMMC-7721, in the experiment on MCF7 [4] and with HL-60 was “inactive” each time. Besides, the IC50 (in the experiment on MCF7 [3]; with A549 [5]; in experiment [6]; in [7]; in the experiment on SW480 [8]) was over 40 µM throughout.

Regarding `C[C@]12CC[C@@H]3OC(=O)[C@@]45C[C@H](C[C@@H](O)[C@@H]4[C@]34CO[C@H](OC1)[C@H]24)[C@@]1(CCC2=C(O1)[C@]13C[C@@H]2C[C@@H](O)[C@@H]1[C@]12CO[C@@H]4OC[C@](C)(CC[C@@H]1OC3=O)[C@@H]42)C5=O`, the “growth inhibition (GI)” value in the experiment on A549 [1], with SW480 [2], in the experiment with SMMC-7721, with MCF7 [4] and with HL-60 was “inactive” each time. The IC50 (with MCF7 [3]; in the experiment with A549 [5]; in [6]; in experiment [7]; in the experiment on SW480 [8]) was over 40 µM throughout.

For the molecule `C=C1[C@H]2C[C@@H](O)[C@H]3C45CO[C@@H]6OC[C@](C)(CC[C@@H]4OC(=O)[C@]3(C2)[C@@H]1O)[C@@H]65` (stereo not given in full), the “growth inhibition (GI)” value in the experiment with A549 [1], with SW480 [2], with SMMC-7721, in the experiment with MCF7 [4] and in the experiment with HL-60 was “inactive” in each case. For the same molecule, the IC50 (in the experiment with MCF7 [3]; in the experiment with A549 [5]; in experiment [6]; in [7]; in the experiment on SW480 [8]) was over 40 µM in each case.

On to `C=C1[C@H]2CC[C@@H]3[C@](C2)(C(=O)O[C@H]2C[C@@H]4OC5O[C@@H](O)[C@H](C4(C)C)[C@@]523)[C@@H]1O`, for which the “growth inhibition (GI)” value in the experiment with A549 [1], in the experiment on SW480 [2], in the experiment on SMMC-7721, in the experiment on MCF7 [4] and in the experiment with HL-60 was “inactive” in each case. In addition, the IC50 (in the experiment on MCF7 [3]; in the experiment with A549 [5]; in experiment [6]; in experiment [7]; with SW480 [8]) was over 40 µM throughout.

As for `C[C@H]1C(=O)[C@]23C[C@@H]1CC[C@H]2C12[C@H](CCC(C)(C)[C@H]1CO[C@@H]2O)OC3=O` (stereo not given in full), the “growth inhibition (GI)” value in the experiment with A549 [1], with SW480 [2], with SMMC-7721, with MCF7 [4] and in the experiment on HL-60 was “inactive” throughout. Also, the IC50 (with MCF7 [3]; in the experiment with A549 [5]; in experiment [6]; in experiment [7]; in the experiment with SW480 [8]) was over 40 µM throughout.

As for `C=C1C(=O)[C@]23C[C@@H]1C[C@@H](O)[C@H]2C12C(O)O[C@@H]4OC(O)[C@](C)(CC[C@@H]1OC3=O)[C@@H]42` (stereo not given in full), the “growth inhibition (GI)” value with A549 [1], in the experiment on SW480 [2], in the experiment on SMMC-7721, with MCF7 [4] and in the experiment with HL-60 was “inactive” each time. In addition, the IC50 (with MCF7 [3]; in the experiment on A549 [5]; in experiment [6]; in experiment [7]; with SW480 [8]) was over 40 µM throughout.

Take `C[C@@H]1C(=O)[C@]23C[C@@H]1CC[C@H]2C12CO[C@@H](O)[C@@H]1C(C)(C)CC[C@@H]2OC3=O` (stereo not given in full): the “growth inhibition (GI)” value with A549 [1], in the experiment on SW480 [2], in the experiment with SMMC-7721, with MCF7 [4] and in the experiment with HL-60 was “inactive” in each case. Besides, the IC50 (in the experiment with MCF7 [3]; in the experiment on A549 [5]; in [6]; in experiment [7]; with SW480 [8]) was over 40 µM each time.

Turning to `C[C@H]1C(=O)[C@]23C[C@@H]1CC[C@H]2C12[C@H](O)OC[C@@H]1C(C)(C)CC[C@@H]2OC3=O` (stereo not given in full), the “growth inhibition (GI)” value in the experiment on A549 [1], in the experiment with SW480 [2], in the experiment with SMMC-7721, in the experiment with MCF7 [4] and in the experiment on HL-60 was “inactive” throughout. In addition, the IC50 (in the experiment with MCF7 [3]; in the experiment on A549 [5]; in experiment [6]; in experiment [7]; in the experiment with SW480 [8]) was over 40 µM in each case.

The record behind these values is ChEMBL document CHEMBL3779809, “Bioactive Enmein-Type ent-Kaurane Diterpenoids from Isodon phyllostachys” (J Nat Prod, 2016).
